{
  "source": "the RNAGym collection of RNA variant scans (doi:10.1002/anie.201605470)",
  "parents": {"B1": {"name": "Osa-1-4 twister ribozyme (parent)", "chain": "CCGCCUAACACUGCCAAUGCCGGUCCCAAGCCCGGAUAAAAGUGGAGGGGGCGG"}},
  "data": [
    {"variants_of": "B1", "assay": "self-cleavage, relative activity (ratio to wild type); higher = more cleavage; co-transcriptional", "summary_of_the_method": "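A DNA template encoding a 54-nucleotide twister ribozyme from Oryza sativa was made so that each of the 48 positions downstream of the cleavage site carried 97 % wild-type base and 1 % of each other base. Transcription in vitro ran for 2 h at 37 °C, during which the ribozyme could cleave itself. Reverse transcription used a template-switching oligonucleotide, and the products were PCR-amplified and deep-sequenced. Each read was scored as cleaved or uncleaved by whether upstream sequence was present, and relative activity is the fraction cleaved normalised to wild type.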", "values": [
      {"variant": "A38G G34A", "self-cleavage": 0.84},
      {"variant": "A38G G34U", "self-cleavage": 0.74},
      {"variant": "A38G G34C", "self-cleavage": 0.59},
      {"variant": "A38U C32G", "self-cleavage": 0.12},
      {"variant": "A38U C32A", "self-cleavage": 0.08},
      {"variant": "A38U C32U", "self-cleavage": 0.11},
      {"variant": "A38G G13A", "self-cleavage": 0.12},
      {"variant": "A38G G13U", "self-cleavage": 0.03},
      {"variant": "A38G G13C", "self-cleavage": 0.03},
      {"variant": "A38U G23U", "self-cleavage": 0.07},
      {"variant": "A38U G23C", "self-cleavage": 0.07},
      {"variant": "A38U G23A", "self-cleavage": 0.33},
      {"variant": "A38U C9A", "self-cleavage": 0.42},
      {"variant": "A38U C9U", "self-cleavage": 0.74},
      {"variant": "A38U C9G", "self-cleavage": 0.84},
      {"variant": "A38U G45C", "self-cleavage": 0.06},
      {"variant": "A38U G45U", "self-cleavage": 0.09},
      {"variant": "A38U G45A", "self-cleavage": 0.23},
      {"variant": "A38U A8U", "self-cleavage": 0.25},
      {"variant": "A38U A8C", "self-cleavage": 0.09},
      {"variant": "A38U A8G", "self-cleavage": 0.52},
      {"variant": "A38G G50A", "self-cleavage": 0.74},
      {"variant": "A38G G50C", "self-cleavage": 1},
      {"variant": "A38G G50U", "self-cleavage": 1},
      {"variant": "A38U C14G", "self-cleavage": 0.11},
      {"variant": "A38U C14A", "self-cleavage": 0.07},
      {"variant": "A38U C14U", "self-cleavage": 0.22},
      {"variant": "A38U C15G", "self-cleavage": 0.25},
      {"variant": "A38U C15A", "self-cleavage": 0.23},
      {"variant": "A38U C15U", "self-cleavage": 0.21},
      {"variant": "A38U C20G", "self-cleavage": 0.15},
      {"variant": "A38U C20U", "self-cleavage": 0.98},
      {"variant": "A38U C20A", "self-cleavage": 0.82},
      {"variant": "A38U A40G", "self-cleavage": 0.64},
      {"variant": "A38U A40U", "self-cleavage": 0.55},
      {"variant": "A38U A40C", "self-cleavage": 0.06},
      {"variant": "A38G U12G", "self-cleavage": 0.41},
      {"variant": "A38G U12A", "self-cleavage": 0.88},
      {"variant": "A38G U12C", "self-cleavage": 0.42},
      {"variant": "A38G C52U", "self-cleavage": 0.95},
      {"variant": "A38U G13C", "self-cleavage": 0.03},
      {"variant": "A38U G13A", "self-cleavage": 0.11},
      {"variant": "A38U G13U", "self-cleavage": 0.03},
      {"variant": "A38U G49A", "self-cleavage": 0.12},
      {"variant": "A38U G49U", "self-cleavage": 0.09},
      {"variant": "A38U G49C", "self-cleavage": 0.05},
      {"variant": "A38U C21G", "self-cleavage": 0.06},
      {"variant": "A38U C21A", "self-cleavage": 0.53},
      {"variant": "A38U C21U", "self-cleavage": 0.99},
      {"variant": "A38U G42U", "self-cleavage": 0.08},
      {"variant": "A38U G42A", "self-cleavage": 0.6},
      {"variant": "A38U G42C", "self-cleavage": 0.17},
      {"variant": "A38U G35C", "self-cleavage": 0.13},
      {"variant": "A38U G35A", "self-cleavage": 0.83},
      {"variant": "A38U G35U", "self-cleavage": 0.89},
      {"variant": "A38G G48A", "self-cleavage": 0.11},
      {"variant": "A38G G48U", "self-cleavage": 0.07},
      {"variant": "A38G G48C", "self-cleavage": 0.1},
      {"variant": "A38U C52G", "self-cleavage": 0.98},
      {"variant": "A38U C52A", "self-cleavage": 1},
      {"variant": "A38U C52U", "self-cleavage": 1.01},
      {"variant": "A38G U18C", "self-cleavage": 0.97},
      {"variant": "A38G U18A", "self-cleavage": 0.92},
      {"variant": "A38G U18G", "self-cleavage": 0.84},
      {"variant": "A38G G42C", "self-cleavage": 0.23},
      {"variant": "A38G G42A", "self-cleavage": 0.7},
      {"variant": "A38G G42U", "self-cleavage": 0.12},
      {"variant": "A38U G19A", "self-cleavage": 0.57},
      {"variant": "A38U G19U", "self-cleavage": 0.22},
      {"variant": "A38U G19C", "self-cleavage": 0.04},
      {"variant": "A38U G47A", "self-cleavage": 0.18},
      {"variant": "A38U G47U", "self-cleavage": 0.19},
      {"variant": "A38U G47C", "self-cleavage": 0.08},
      {"variant": "A38U C31A", "self-cleavage": 0.03},
      {"variant": "A38U C31G", "self-cleavage": 0.08},
      {"variant": "A38U C31U", "self-cleavage": 0.75},
      {"variant": "A38G G19U", "self-cleavage": 0.14},
      {"variant": "A38G G19C", "self-cleavage": 0.06},
      {"variant": "A38G G19A", "self-cleavage": 0.46},
      {"variant": "A38G G54C", "self-cleavage": 0.94},
      {"variant": "A38G G54U", "self-cleavage": 0.94},
      {"variant": "A38G G54A", "self-cleavage": 0.92},
      {"variant": "A38G U24C", "self-cleavage": 0.32},
      {"variant": "A38G U24G", "self-cleavage": 0.03},
      {"variant": "A38G U24A", "self-cleavage": 0.16},
      {"variant": "A38U C27G", "self-cleavage": 0.08},
      {"variant": "A38U C27A", "self-cleavage": 0.14},
      {"variant": "A38U C27U", "self-cleavage": 0.15},
      {"variant": "A38U G34C", "self-cleavage": 0.5},
      {"variant": "A38U G34A", "self-cleavage": 0.78},
      {"variant": "A38U G34U", "self-cleavage": 0.77},
      {"variant": "A38G G30A", "self-cleavage": 0.05},
      {"variant": "A38G G30C", "self-cleavage": 0.04},
      {"variant": "A38G G30U", "self-cleavage": 0.04},
      {"variant": "A38G U37G", "self-cleavage": 1},
      {"variant": "A38G U37A", "self-cleavage": 1},
      {"variant": "A38G U37C", "self-cleavage": 1.05},
      {"variant": "A38G G53A", "self-cleavage": 0.8},
      {"variant": "A38G G53U", "self-cleavage": 0.31},
      {"variant": "A38G G53C", "self-cleavage": 0.09},
      {"variant": "A38U G50A", "self-cleavage": 0.64},
      {"variant": "A38U G50C", "self-cleavage": 0.99},
      {"variant": "A38U G50U", "self-cleavage": 1.01},
      {"variant": "A38G G45A", "self-cleavage": 0.26},
      {"variant": "A38G G45U", "self-cleavage": 0.09},
      {"variant": "A38G G45C", "self-cleavage": 0.07},
      {"variant": "A38G G23U", "self-cleavage": 0.1},
      {"variant": "A38G G23C", "self-cleavage": 0.08},
      {"variant": "A38G G23A", "self-cleavage": 0.47},
      {"variant": "A38G G44C", "self-cleavage": 0.98},
      {"variant": "A38G G44U", "self-cleavage": 0.95},
      {"variant": "A38G G44A", "self-cleavage": 0.93},
      {"variant": "A38G G47A", "self-cleavage": 0.19},
      {"variant": "A38G G47C", "self-cleavage": 0.08},
      {"variant": "A38G G47U", "self-cleavage": 0.17},
      {"variant": "A38U C33G", "self-cleavage": 0.05},
      {"variant": "A38U C33A", "self-cleavage": 0.1},
      {"variant": "A38U C33U", "self-cleavage": 0.79},
      {"variant": "A38U C26G", "self-cleavage": 0.09},
      {"variant": "A38U C26A", "self-cleavage": 0.04},
      {"variant": "A38U C26U", "self-cleavage": 0.92},
      {"variant": "A38U G30U", "self-cleavage": 0.04},
      {"variant": "A38U G30C", "self-cleavage": 0.04},
      {"variant": "A38U G30A", "self-cleavage": 0.04},
      {"variant": "A38G G22U", "self-cleavage": 0.85},
      {"variant": "A38G G22C", "self-cleavage": 0.13},
      {"variant": "A38G G22A", "self-cleavage": 1.01},
      {"variant": "A38U G44C", "self-cleavage": 0.96},
      {"variant": "A38U G44U", "self-cleavage": 0.89},
      {"variant": "A38U G44A", "self-cleavage": 0.92},
      {"variant": "A38U A39C", "self-cleavage": 0.96},
      {"variant": "A38U A39G", "self-cleavage": 0.64},
      {"variant": "A38U A39U", "self-cleavage": 0.97},
      {"variant": "A38G G35A", "self-cleavage": 0.83},
      {"variant": "A38G G35C", "self-cleavage": 0.26},
      {"variant": "A38G G35U", "self-cleavage": 0.86},
      {"variant": "A38G G49C", "self-cleavage": 0.08},
      {"variant": "A38G G49U", "self-cleavage": 0.13},
      {"variant": "A38G G49A", "self-cleavage": 0.13},
      {"variant": "A38U G22C", "self-cleavage": 0.08},
      {"variant": "A38U G22A", "self-cleavage": 1},
      {"variant": "A38U G22U", "self-cleavage": 0.89},
      {"variant": "A38G U43C", "self-cleavage": 0.35},
      {"variant": "A38G U43A", "self-cleavage": 0.89},
      {"variant": "A38G U43G", "self-cleavage": 0.62},
      {"variant": "A38U A46C", "self-cleavage": 0.06},
      {"variant": "A38U A46G", "self-cleavage": 0.05},
      {"variant": "A38U A46U", "self-cleavage": 0.07},
      {"variant": "A38U A41C", "self-cleavage": 0.89},
      {"variant": "A38U A41U", "self-cleavage": 0.98},
      {"variant": "A38U A41G", "self-cleavage": 0.64},
      {"variant": "A38U C11A", "self-cleavage": 0.78},
      {"variant": "A38U C11U", "self-cleavage": 0.97},
      {"variant": "A38U C11G", "self-cleavage": 0.59},
      {"variant": "A38U A7G", "self-cleavage": 0.24},
      {"variant": "A38U A7C", "self-cleavage": 0.05},
      {"variant": "A38U A7U", "self-cleavage": 0.12},
      {"variant": "A38U", "self-cleavage": 1.01},
      {"variant": "A38U G48A", "self-cleavage": 0.1},
      {"variant": "A38U G48U", "self-cleavage": 0.08},
      {"variant": "A38U G48C", "self-cleavage": 0.08},
      {"variant": "A38U C25G", "self-cleavage": 0.09},
      {"variant": "A38U C25A", "self-cleavage": 0.07},
      {"variant": "A38U C25U", "self-cleavage": 0.9},
      {"variant": "A38G G51U", "self-cleavage": 0.36},
      {"variant": "A38G G51A", "self-cleavage": 0.72},
      {"variant": "A38G G51C", "self-cleavage": 0.11}
    ]}
  ]
}
